Reference: article PMC8892239 (EFSA Journal, 2022)
Values after ≈ are worked out from the molar mass of the structure shown. Values joined by “and” are separate entries in the source; they are usually repeats but may differ in a detail not shown here. Equal entries are not always repeated. Where two headings read alike, the source gives them in different places.

How the values were obtained:
[1] = at 22°C; ref EFSA, 2010; cited from earlier work
[2] = Stability of EQ in complete feed for chickens for fattening; assay type: physicochemical; settings: 50, 150 or 500 mg EQ/kg feed
male BALB/c mice = assay: Subchronic; assay type: in vivo, mouse; settings: EQ 5,000 mg/kg feed, after 10 days, mice refused their feed
How it was run: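 Groups of 10 BALB/c mice were fed the dimer for 90 days. Nominal levels were 0, 0.1, 1, 100, 1,000, 3,000 and 5,000 mg/kg feed, equal to 0, 0.015, 0.081, 10, 99, 286 and 518 mg/kg bw per day. A parent-compound group started at 5,000 mg/kg feed, was reduced to 1,000 mg/kg feed and was later excluded. BMD modelling used a 10% (or 20%) benchmark response.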

Daphnia magna [3] = assay: 21-day semi-static reproduction test; assay type: in vivo
[4] = system: Pacific oyster Crassostrea gigas; assay: 24-h embryo-larval developmental test; assay type: in vivo; settings: initially measured concentrations
Chironomus riparius = assay: Water-sediment test with spiked sediment, OECD 218, 28 days; assay type: in vivo; settings: nominal
How it was run: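 GLP static 28-day Chironomus riparius water–sediment test per OECD 218. The sediment was spiked at 62.5, 125, 250, 500 and 1,000 mg/kg sediment DW (nominal).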

[5] = ref EFSA, 2010, cited from earlier work
Beagle dogs = settings: ref EFSA FEEDAP Panel, 2015, cited from earlier work
[6] = at 25°C; ref EFSA, 2010; cited from earlier work
[7] = Residues of EQ and EQDM in fish flesh; assay type: in vivo; settings: Atlantic salmon, oral, 50 mg EQ/kg feed
How it was run: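 Flesh was sampled from 15 fish per group after 90 days of feeding. The parent compound and its dimer were quantified by HPLC with fluorescence detection.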

soil microflora = assay: Nitrogen Transformation Test, OECD 216
How it was run: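 Soil nitrogen transformation test per OECD 216, assessed on day 28. An effect was judged as deviation from control, with 25% as the criterion. A maximum variation below 15% was the validity criterion.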

[8] = cited from earlier work; for Water solubility: ref EFSA, 2010
[9] = system: Brassica napus (oilseed rape); assay: Seedling emergence and seedling growth test, OECD 208; assay type: in vivo; settings: 21 days
How it was run: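 Soil was spiked with the test compound; measured concentrations were checked against nominal. From 50% emergence in controls, emergence, survival and visible phytotoxicity were recorded weekly for 21 days. At the end, emergence, survival, shoot fresh weight and visible damage were recorded. Effect concentrations were derived from dose–response curves.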

[10] = ref EFSA FEEDAP Panel, 2015; cited from earlier work
Caenorhabditis elegans = assay: Sediment toxicity test, ISO 10872, 96 h; assay type: in vivo
How it was run: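 GLP sediment test with Caenorhabditis elegans per ISO 10872. Sediment levels were 25.6, 64, 160, 400 and 1,000 mg/kg sediment DW, with four replicates per control and per concentration. Fertility, reproduction and growth were read 96 h after the nematodes were added.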

[11] = Assessment of secondary poisoning
Lumbriculus variegatus = assay: Water-sediment test, OECD 225, 28 days; assay type: in vivo
How it was run: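 Lumbriculus variegatus test per OECD 225 in spiked artificial sediment, run for 28 days. Nominal levels were 18.8, 37.5, 75, 150, 300 and 600 mg/kg sediment DW, with four replicates each. An untreated control and a solvent control were run, six replicates each.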

Atlantic salmon = assay: Tolerance study in Atlantic salmon; assay type: in vivo, Salmo salar L.
[12] = Metabolism of 14C-EQ in liver microsomes; assay type: in vitro ADME, rat, laying hen and goat; settings: 10 and 100 µM, 37°C, 2 h
How it was run: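 Liver microsomes were used. Hen (Isa-Warren) and goat (Deutsche Edelziege/Burenziege) microsomes were prepared in-house; rat microsomes were commercial. Incubation was with ring-¹⁴C(U)-labelled test compound at 10 and 100 µM, 37°C, 2 h.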

Daphnia magna [13] = assay: 48-h semi-static acute toxicity test, OECD 202; assay type: in vivo; settings: read-out: 48h EC50 (immobilization)
[14] = Oxygen bomb method, feed for chickens for fattening; settings: for induction period: basal feed 7 h
[15] = 5,000 mg/kg feed (EQ4), 90 days
[16] = 10,000 mg/kg feed (EQ5), 90 days

Which results are given for `CCOc1ccc2c(c1)C(C)=CC(C)(C)N2` [EQ, 6‐ethoxy‐1,2‐dihydro‐2,2,4‐trimethylquinoline]?
Dissociation constant [1]: 4.56 at 22 °C; EQ losses ([2]; after 90 days at 40°C, 75% RH): about 80%; EQ losses ([2]; after 90 days, ambient conditions): 30–50%; loss of initial body weight (male BALB/c mice): 11%; EC10 (Daphnia magna [3]; as used in risk characterisation): 0.06 µg/mL (≈ 0.276 µM); 21-day EC10 (number of offspring per introduced and survived parent) (Daphnia magna [3]; nominal concentrations, 95% confidence interval 46.9–76.0): 0.0597 µg/mL; 24-h NOEC (development) [4]: 2.9 mg/L; EC10 development rate (Chironomus riparius): > 250 mg/kg sediment DW; NOEC development rate (Chironomus riparius): 125 mg/kg sediment DW; NOEC emergence rate (Chironomus riparius): 250 mg/kg sediment DW; Octanol/water partition coefficient (log Kow 25°C) ([5]; pH 5): 3.18; Octanol/water partition coefficient (log Kow 25°C) ([5]; pH 7): 3.39; Octanol/water partition coefficient (log Kow 25°C) ([5]; pH 9): 3.19; lowest NOAEL (Beagle dogs; dogs, based on hepatocellular necrosis): 2 mg/kg bw per day; maximum potentially safe concentration in feeds for dogs (Beagle dogs): 11 mg/kg complete feed; Vapour pressure [6]: 3.46 × 10^–2 at 25 °C Pa; concentration at 90 days [7]: 40 ng/g; deviation from control (soil microflora; day 28, 10.70 mg test item/kg soil DW): < 25%; effect on soil nitrogen transformation (soil microflora; day 28, highest tested concentration 10.70 mg test item/kg soil DW): no adverse effects; Water solubility ([8]; pH 5, 20°C): 101 µg/mL; Water solubility ([8]; pH 7, 20°C): 60 µg/mL; Solubility at pH 7 (input for PEC) ([8]; pH 7): 60 mg/L; Water solubility ([8]; pH 9, 20°C): 70 µg/mL; EC50, shoot fresh weight [9]: 155.6 mg/kg; conclusion on toxicological profile [10]: not genotoxic, carcinogenic, and does not cause developmental toxicity in the offspring; EC10 for fertility and growth (Caenorhabditis elegans): > 1,000 mg/kg sediment DW; EC10 for reproduction (Caenorhabditis elegans): 727 mg/kg sediment DW; NOEC for fertility, reproduction and growth (Caenorhabditis elegans): 400 mg/kg sediment DW; PECfish/PNECoral [11]: 1; NECoral ([11]; from NOEC 80 mg/kg feed, assessment factor of 90): 0.89 mg/kg; PECfish/PNECoral ([11]; listed as Ethoxyquin): 1.0; EC10 for total number of worms/reproduction and total biomass per replicate (Lumbriculus variegatus): 148 mg test item/kg sediment DW and 148 ^* mg test item/kg sediment DW; NOEC for total number of worms and reproduction (Lumbriculus variegatus): 150 mg test item/kg sediment DW; mortality (Lumbriculus variegatus; 300 mg/kg sediment DW): 50%; mortality (Lumbriculus variegatus; 600 mg/kg sediment DW): 100%; condition factor (Atlantic salmon; 5,000 mg/kg feed (EQ4)): 1.3 g/mL; daily feed intake (Atlantic salmon; 5,000 mg/kg feed (EQ4)): 2.9 g/fish per day; specific growth rate (Atlantic salmon; 5,000 mg/kg feed (EQ4)): 0.8 % bw per day; total feed intake (Atlantic salmon; 5,000 mg/kg feed (EQ4)): 255 g/fish; bw gain (Atlantic salmon; [15]): 276 g; final bw (Atlantic salmon; [15]): 537 g; condition factor (Atlantic salmon; 10,000 mg/kg feed (EQ5)): 1.1 g/mL; daily feed intake (Atlantic salmon; 10,000 mg/kg feed (EQ5)): 1.1 g/fish per day; final salmon length (Atlantic salmon; 10,000 mg/kg feed (EQ5)): 29 cm; specific growth rate (Atlantic salmon; 10,000 mg/kg feed (EQ5)): 0.1 % bw per day; total feed intake (Atlantic salmon; 10,000 mg/kg feed (EQ5)): 100 g/fish; bw gain (Atlantic salmon; [16]): 38 g; final bw (Atlantic salmon; [16]): 301 g; mortality (Atlantic salmon; up to 10,000 mg/kg feed, 90 days): No fish died; extent of metabolism [12]: metabolised extensively; number of metabolites identified ([12]; irrespective of origin): 18; EC50 (Daphnia magna [13]): 2.48 µg/mL (≈ 11.4 µM); induction period ([14]; 25 mg ethoxyquin/kg feed): 7.6 h; protection factor ([14]; 50 mg ethoxyquin/kg feed): 1.46; induction period ([14]; 50 mg ethoxyquin/kg feed): 9.9 h
